MT stabilize HCS: microtubule stabilization, imaging screen; 200,000 compounds, 0.83% hits; HeLa tubulin immunostaining HCS, 24 h; share of cells brighter than vehicle mean+2SD; % tubulin-high responders, % at 10 µM;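 active = plate Z-score above 3 for both tubulin-high and condensed-nucleus cell shares, with cell loss under 80%, at 10 µM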;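 note: anti alpha tubulin signal scored within the nucleus-defined area of each cell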
Autophagy HCS: alters autophagy in cells; calls only at 10 µM (by protocol); MEF GFP-LC3 puncta imaging; test concentration mostly 10 µM; AID 463193; 190,000 compounds, 0.98% hits;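 active = percentage of spot-positive cells more than 3 SD above its plate mean, without a fluorescence outlier flag or 80% toxicity; inconclusive = no clear call, values can overlap the other calls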
Dynein cargo inh: blocks dynein driven cargo transport along microtubules; 3617.4 mouse cells, GR-EGFP nuclear translocation imaging; test concentration mostly 20 µM; stimulated with dexamethasone, 1 µM; active compounds read low; z-score, hits read low; 220,000 compounds, 0.47% hits; AID 1381;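 active = plate z-score of nuclear minus cytoplasmic receptor signal below a set negative limit, without overly bright fluorescence or cell loss, cut at about -3.5 in these data, passing the limit was not always enough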;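 note: z-score of nuclear minus cytoplasmic ring GR-EGFP intensity difference per well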
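Buffer or medium: tet-free, stripped-serum medium; reagent: dexamethasone at 1.0 µM final, 30 min; incubation: 48 h induction, 1 h compound, 30 min dex at 37 °C; measured by: formaldehyde fixation, Hoechst nuclear stain, 10x automated fluorescence imaging; read-out: nuclear-to-cytoplasmic GR-EGFP distribution per well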
Ins promoter up: MIN6 insulin promoter up-regulation. MIN6 insulin promoter-GFP reporter, high-content imaging; active compounds read high. z-score at 5 µM. 190,000 compounds, 0.3% hits;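 active = z-score above 3 at 5 µM with at least 500 cells counted in the well; inconclusive = wells under 500 cells, flagged as cytotoxic or low count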
b-catenin transl: beta-catenin nuclear translocation modulation | HeLa beta-catenin nuclear translocation, immunofluorescence imaging | nuclear translocation activity, % at 5 µM | 190,000 compounds, 0.3% hits;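 active = nuclear translocation activity above 50% at 5 µM, with a well cell count of 50 or more; inconclusive = wells under 50 cells across six images, flagged as toxic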;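 note: per-cell ratio of nuclear to cytoplasmic median beta-catenin stain intensity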
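Assay system: human HeLa cells, native beta-catenin; doses: 5 µM primary, 0.02–20 µM confirmation; incubation: compound treatment 24 h, 37°C, 5% CO2; technique: fluorescence imaging of beta-catenin antibody stain plus DAPI; measure: % activation, nuclear-to-cytoplasmic median beta-catenin signal ratio per cell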
Dynein confirm: dynein cargo transport inhibition, confirmation. shares compounds with Dynein cargo inh. 3617.4 GR-EGFP nuclear translocation imaging, dexamethasone-induced. calls only at 20 µM. 1,000 compounds, 69% hits. AID 463116;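 active = inhibition of receptor movement into the nucleus at or above a set limit in both runs, with normal cell brightness and cell count; inconclusive = limit reached in only one run, brightness and count normal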;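 note: dexamethasone at 1 µM final in well for 30 min; nuclear minus cytoplasmic GR-EGFP mean intensity difference in channel 2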
Each line names hits and unclear results; the compound was inactive in the other large screens (follow-up assays come after a bar, where shown). A selection: hits, their analogues and other compounds. The true share with any hit is near 2.3%.

CC(=O)OC(C)(C)/C=C/C(=O)[C@](C)(O)[C@H]1[C@H](O)C[C@@]2(C)[C@@H]3CC=C4[C@H](C[C@H](O)C(=O)C4(C)C)[C@]3(C)C(=O)C[C@]12C	MT stabilize HCS 40.0, Autophagy HCS inconclusive, Dynein cargo inh -3.66 (no result: b-catenin transl) | Dynein confirm inconclusive
CSc1nnc(OC(=O)N(C)C)n1-c1ccc(Cl)cc1	none (no result: MT stabilize HCS, Autophagy HCS)
COc1ccc(/C=C2/C(=O)NC(=S)N(C3CC3)C2=O)cc1CN1C(=O)c2ccccc2C1=O	Dynein cargo inh -3.61
Cc1cc(=O)[nH]c(SCc2nc3ccccc3c(=O)n2-c2ccccc2C)n1	Autophagy HCS active
CCCCc1nc2ccccc2c(=O)n1-c1ccccc1O	none
O=c1[nH]c(=O)n(Cc2ccccc2Cl)c(O)c1/C=C1/C=CC=N1	MT stabilize HCS 29.2
CC(C)c1ccc(N2C(=O)NC(=O)/C(=C\c3cnc(-c4ccccc4)nc3)C2=O)cc1	none
Fc1cccc(F)c1-c1nc(-c2ccc(Cl)cc2)no1	none (no result: MT stabilize HCS, Autophagy HCS)
O=C1CN=C(c2cccs2)c2c(sc3c2CCCC3)N1	MT stabilize HCS 54.0
Nc1cc(Cl)c2nonc2c1[N+](=O)[O-]	Dynein cargo inh -4.19
CCN1CCC2(CC1)NC(=O)c1ccccc1O2	none (no result: Ins promoter up)
O=C(Nc1nccs1)C(Cl)(Cl)Cl	none
CCN1C(=O)C(=C/C=C/c2ccco2)C(=O)N(CC)C1=S	Dynein cargo inh -4.48 | Dynein confirm active
COc1cc(/C=C/[N+](=O)[O-])ccc1O	Dynein cargo inh -5.67 | Dynein confirm active
CCCCc1ccc2[nH]cc(CCN)c2c1	Ins promoter up 3.13
COc1cccc(NP(=O)(Oc2ccc(Cl)cc2)Oc2ccc(Cl)cc2)c1	b-catenin transl 90.5
NCCc1c[nH]c2ccccc12	none
O=C(Nc1ccc(Cl)cc1)Nc1nccs1	MT stabilize HCS 46.1
O=C(c1ccccc1)C1CCCN(Cc2nc(-c3cnccn3)no2)C1 (stereo not drawn)	Autophagy HCS active
CCOC(=O)C1CCCN(c2ccc([N+](=O)[O-])c3nonc23)C1 (stereo not drawn)	none
CC(C)N1C(=O)/C(=C/C=C/c2ccco2)C(=O)N(Cc2ccco2)C1=O	none
CCN(CC)CCN/N=C(\C)c1c(O)[nH]c(=O)[nH]c1=O	none (no result: MT stabilize HCS, Autophagy HCS, Ins promoter up)
CC(C)c1ccc(N2C(=O)NC(=O)/C(=C\C=C\c3ccco3)C2=O)cc1	Dynein cargo inh -3.91 (no result: Ins promoter up) | Dynein confirm active
O=C(c1cccnc1)C1CCCN(Cc2nc(-c3cnccn3)no2)C1 (stereo not drawn)	none (no result: MT stabilize HCS, Autophagy HCS)
C=CCn1c(O)c(/C=C2/C=CC=N2)c(=O)[nH]c1=O	none
COc1ccc(CC(=O)N2CCN(C)CC2)cc1OC	none
C/C(=N\NC(=S)Nc1ccccc1)c1c(O)n(C)c(=O)n(C)c1=O	Autophagy HCS active
c1cc(CCN2CCCC2)ccn1	none (no result: MT stabilize HCS, Autophagy HCS)
Cc1ccc(/C=C2\C(=O)NC(=S)N(c3ccccc3F)C2=O)s1	MT stabilize HCS 32.9, Dynein cargo inh -3.67
CC(=O)NC(Cc1ccc(N(CCCl)CCCl)cc1)C(=O)NC(CC(C)C)C(=O)O (stereo not drawn)	none
O=c1[nH]c(=O)n(Cc2ccco2)c(O)c1C=NCCN1CCNCC1	none (no result: MT stabilize HCS, Autophagy HCS)
O=C1NC(=O)N(Cc2ccccc2)C(=O)/C1=C/C=C/c1ccco1	Dynein cargo inh -6.01 (no result: MT stabilize HCS, Autophagy HCS) | Dynein confirm active
CCN(C(C)=O)c1cccc(-c2ccnc3c(C#N)cnn23)c1	none (no result: MT stabilize HCS, Autophagy HCS, Dynein cargo inh)
COc1cccc(OC)c1C1=NCC(=O)Nc2c1oc1ccc(Br)cc21	MT stabilize HCS 13.5, Autophagy HCS active
CCOC(=O)c1c(-n2c(C)cc(C=C3C(=O)NC(=S)NC3=O)c2C)sc2c1CCCC2	Dynein cargo inh -4.56 | Dynein confirm active
Nc1cc2nc3ccccc3nc2cc1N	Ins promoter up 3.68 (no result: MT stabilize HCS, Autophagy HCS)
COc1ccc(CC(=O)N2CCN(C)CC2)cc1	Ins promoter up 3.53
CCC1(C)OC(c2ccccc2)=C/C(=C/C=C2C(=O)NC(=O)NC2=O)O1 (stereo not drawn)	none
CCN(CC)c1ccc(/C=C/[N+](=O)[O-])cc1	Dynein cargo inh -4.24 | Dynein confirm active
CC1(C)CC(CCNCc2ccc3c(c2)OCO3)(Cc2ccccc2)CCO1 (stereo not drawn)	none (no result: MT stabilize HCS, Ins promoter up)
COc1ccccc1OP(=O)(Nc1cccnc1)Oc1ccccc1OC	Autophagy HCS active
CCN(CC)c1ccc(CC2C(=O)N(C)C(=O)N(C)C2=O)cc1	none

From PubChem
